# The source made the active and inactive calls. The rule behind the calls is not given here.
# What was measured:
# [1] = Therapeutic index, ratio of CC50 for human PBMC to EC50 for HIV1 92RW009 infected in human PBMC; details: read-out: TI
# Outline: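 Frozen PHA-stimulated (1.5 μg/ml, 3 days) buffy-coat PBMCs pooled from three or four seronegative donors. Infected with a TCID50-based virus input per 10⁶ cells for 1 h at 37°C, then pelleted and resuspended in 10 ng/ml IL-2. Plated at 4 × 10⁵ cells/ml on compound dilutions for 7 days at 37°C. Supernatant RT measured by Quan-T-RT. TI is mean CC50 divided by mean EC50.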
# [2] = Cytotoxicity against human MT2 cells after 6 days by XTT assay; type: cell-based
# Outline: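 Uninfected cells were incubated with half-log compound dilutions for 6 days, then given XTT/PMS for 4 h and read at 450 nm. CC50 was the concentration reducing formazan to 50% of uninfected, compound-free cells. Values are means ± SD from 3–5 experiments or individual values.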
# [3] = Cytotoxicity against human PM1 cells after 5 days by XTT assay; type: cell-based
# Outline: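 CC50 in uninfected PM1 cells was measured by the XTT dye-reduction method: XTT/PMS for 4 h, absorbance at 450 nm, 50% of compound-free formazan.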
# [4] = system: Human immunodeficiency virus 1; assay: Antiviral activity against HIV1 Ba-L infected in human PM1 cells assessed as inhibition of viral p24 antigen production after 5 days; type: functional, organism-based; details: Human immunodeficiency virus 1, Ba-L, PM1, 120 h
# Outline: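 PM1 cells (NL4-3, Ba-L) or MT-2 cells (92HT594, 92HT599) were infected at MOI 0.16 for 2 h and washed. They were plated at 1 × 10⁴ cells/well (2 × 10⁵/ml) onto half-log compound dilutions. Supernatant p24 was quantified by ELISA at day 5. EC50 was the concentration giving a 50% decrease versus infected, compound-free cells.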
# [5] = Therapeutic index, ratio of CC50 for human MT2 cells to EC50 for HIV1 3B infected in human MT2 cells; type: cell-based; details: read-out: TI
# Outline: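 TI was the mean CC50 (XTT, uninfected MT-2) divided by the mean EC50, determined for each cell line in each experiment.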
# [6] = system: Human immunodeficiency virus 1; assay: Antiviral activity against HIV1 harboring capsid I201V mutant protein assessed as inhibition of virion maturation-associated CA/SP1 processing; type: functional, organism-based
# Outline: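 HEK 293 cells were transfected with pNL4-3 CAI201V, pNL4-3 or mock, with or without compound at various concentrations, and supernatants collected 72 h later. Supernatants were clarified at 200 × g, and virions pelleted through a 20% sucrose–PBS cushion (20,000 × g, 3 h, 4°C) and lysed. Proteins were run on 4–12% Bis-Tris/MOPS gels and immunoblotted with anti-p24 (1:1,000) to detect CA/SP1 p25 versus p24.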
# [7] = Therapeutic index, ratio of CC50 for human PM1 cells to EC50 for HIV1 Ba-L infected in human PM1 cells; type: cell-based; details: read-out: TI
# Outline: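 PM1 cells infected at MOI 0.16 for 2 h, washed, then seeded at 1 × 10⁴ cells/well on half-log compound dilutions. After 5 days, supernatant p24 antigen was quantified by ELISA kit. EC50 is the concentration halving p24 versus infected untreated cells. CC50 was measured in PM1 cells by XTT formazan at 450 nm. TI is CC50 divided by EC50.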
compound,measurement,setting,value
CC(C)(C)c1ccc(C(Cn2cccc(C(F)(F)F)c2=O)NC2Cc3ccccc3C2)cc1 (configuration not stated),selectivity ratio,[1],12
same,CC50 at 144 h,[2],15 µM
same,CC50 at 120 h,[3],19 µM
same,EC50,[4],5.3 µM
same,selectivity ratio,[5],1120
same,inhibition,[6],inactive
same,selectivity ratio,[7],4

# Source: ChEMBL document CHEMBL1649302, “New small-molecule inhibitor class targeting human immunodeficiency virus type 1 virion maturation” (Antimicrob Agents Chemother, 2009)
